ChEMBL document CHEMBL1122876, “Quantitative structure-activity relationship of antifolate inhibition of bacteria cell cultures resistant and sensitive to methotrexate” (1985)
Where “and” joins values, the source holds several entries; their conditions need not be identical. Equal values may be shown once.

Key:
Escherichia coli [1] = assay: Inhibition of growth of methotrexate-resistant (MB1428) strain of Escherichia coli cells.; assay type: functional
Outline: (§1)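 E. coli cultures kept on nutrient agar slants. Inoculum from two serial 24 h, 37 °C transfers in glucose-salts medium with 0.6% vitamin-free acid-hydrolyzed casein, washed twice, then diluted to about 15 cells/mL. Each 10 mL tube held basal medium, 25% glucose solution (1 mL) and inhibitor dissolved in water or 0.04 M HCl, diluted in sterile water. C = molar concentration giving 50% culture inhibition.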

Escherichia coli [2] = assay: Inhibition of growth of methotrexate-sensitive (MB1417) strain of Escherichia coli cells.; assay type: functional; outline: as §1
[3] = molecular target: T1, Dihydrofolate reductase type 1 (Escherichia coli) (UniProt P00382)
T1 sequence (whole entry): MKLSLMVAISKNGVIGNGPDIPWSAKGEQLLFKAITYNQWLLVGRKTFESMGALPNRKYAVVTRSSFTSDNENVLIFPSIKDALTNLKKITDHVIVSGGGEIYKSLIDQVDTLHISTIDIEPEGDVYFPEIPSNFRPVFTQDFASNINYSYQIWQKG

Escherichia coli [4] = assay: Inhibition of growth of methotrexate resistant (MB1428) strain of Escherichia coli cells; assay type: functional; outline: as §1
Escherichia coli [5] = assay: Inhibition of growth of methotrexate sensitive (MB1417) strain of Escherichia coli cells; assay type: functional; outline: as §1
Escherichia coli [6] = assay: The compound was evaluated for the inhibition of growth of methotrexate resistant (MB1428) strain of Escherichia coli cells; d=values could not be determined due to solubility problems encountered with these congener; assay type: functional, organism-based
Escherichia coli [7] = assay: Compound was evaluated for the inhibition of growth of methotrexate resistant (MB1428) strain of Escherichia coli cells; d=values could not be determined due to solubility problems encountered with these congener; assay type: functional, organism-based; outline: as §1
Escherichia coli [8] = assay: Compound was evaluated for the inhibition of growth of methotrexate sensitive (MB1417) strain of Escherichia coli cells; d=values could not be determined due to solubility problems encountered with these congener; assay type: functional, organism-based; outline: as §1

SMILES	Log 1/C (Escherichia coli [1])	Log 1/C (Escherichia coli [2])	also measured
Nc1ncc(Cc2ccc(Br)cc2)c(N)n1	3.69	5.12	–
CCCCCCCOc1cccc(Cc2cnc(N)nc2N)c1	4.84	4.88	–
C=C(C)c1c(OC)cc(Cc2cnc(N)nc2N)cc1OC	5.66	6.63	–
CC1(C)N=C(N)N=C(N)N1c1cccc(OCCOc2cccc(C(F)(F)F)c2)c1	4.14	4.01	–
Cc1cccc(SCc2cccc(N3C(N)=NC(N)=NC3(C)C)c2)c1	–	–	Log 1/Ki app [3]: 6.57; Log 1/C (Escherichia coli [4]): 3.76; Log 1/C (Escherichia coli [5]): 3.87
CCc1nc(N)nc(N)c1-c1ccc(Cl)cc1 [PYRIMETHAMINE]	3.56	4.21	–
CC1(C)N=C(N)N=C(N)N1c1cccc(COc2cccc(C#N)c2)c1	–	–	Log 1/Ki app [3]: 6.05; Log 1/C (Escherichia coli [4]): 3.02; Log 1/C (Escherichia coli [5]): 2.74
COCCOc1cccc(Cc2cnc(N)nc2N)c1	2.92	4.33	–
Cc1cccc(Cc2cnc(N)nc2N)c1	3.29	4.91	–
Cc1nc(N)nc(N)c1-c1ccc(Cl)c(Cl)c1 [METOPRINE]	4.35	4.24	–
COc1cc(Cc2cnc(N)nc2N)cc(OC)c1Br [BRODIMOPRIM]	5.69	6.67	–
COc1ccc(Cc2cnc(N)nc2N)cc1OC [DIAVERIDINE]	4.46	6.08	–
CCCCCCOc1ccc(Cc2cnc(N)nc2N)cc1	4.55	4.79	–
CC1(C)N=C(N)N=C(N)N1c1cccc(OCC23CC4CC(CC(C4)C2)C3)c1	–	–	Log 1/C (Escherichia coli [4]): 4.63; Log 1/C (Escherichia coli [5]): 4.49
CC1(C)N=C(N)N=C(N)N1c1cccc(COc2cccc(CO)c2)c1	–	–	Log 1/Ki app [3]: 6.19; Log 1/C (Escherichia coli [4]): 2.51; Log 1/C (Escherichia coli [5]): 2.38
Nc1ncc(Cc2ccc([N+](=O)[O-])cc2)c(N)n1	3.43	4.53	–
COCc1cccc(Cc2cnc(N)nc2N)c1	2.98	4.68	–
CC(=O)Nc1ccc(Cc2cnc(N)nc2N)cc1	3.03	4.08	–
CC1(C)N=C(N)N=C(N)N1c1cccc(CSc2ccccc2)c1	–	–	Log 1/C (Escherichia coli [4]): 3.52; Log 1/C (Escherichia coli [5]): 3.39
CCCCCCCCCCCOc1cccc(N2C(N)=NC(N)=NC2(C)C)c1	–	–	Log 1/Ki app [3]: 6.19; Log 1/C (Escherichia coli [4]): 5.5; Log 1/C (Escherichia coli [5]): 5.5
CCOc1cc(Cc2cnc(N)nc2N)ccc1OCc1ccccc1	–	5.04	Log 1/C (Escherichia coli [6]): Not detected
COCCOc1c(OC)cc(Cc2cnc(N)nc2N)cc1OC [TETROXOPRIM]	4.72	5.83	–
CS(=O)(=O)Oc1cccc(Cc2cnc(N)nc2N)c1	3.35	4.59	–
CCc1cccc(OCc2cccc(N3C(N)=NC(N)=NC3(C)C)c2)c1	–	–	Log 1/Ki app [3]: 5.95; Log 1/C (Escherichia coli [4]): 3.98; Log 1/C (Escherichia coli [5]): 3.67
CCCCOc1cccc(N2C(N)=NC(N)=NC2(C)C)c1	–	–	Log 1/C (Escherichia coli [4]): 3.49; Log 1/C (Escherichia coli [5]): 3.29
COCCOc1ccc(Cc2cnc(N)nc2N)cc1	3.11	4.61	–
CC(C)(C)c1cccc(OCc2cccc(N3C(N)=NC(N)=NC3(C)C)c2)c1	–	–	Log 1/Ki app [3]: 6.06; Log 1/C (Escherichia coli [4]): 4.19; Log 1/C (Escherichia coli [5]): 4.1

SMILES	Log 1/C (Escherichia coli [1])	Log 1/C (Escherichia coli [2])	also measured
COc1ccc(Cc2cnc(N)nc2N)cc1	3.46 and 3.7	5.24 and 4.77	–
Nc1ncc(Cc2cccc(Cl)c2)c(N)n1	3.46	4.92	–
COc1ccc(OC)c(Cc2cnc3nc(N)nc(N)c3c2C)c1 [PIRITREXIM]	4.56	5.95	–
COc1cc(Cc2cnc(N)nc2N)cc(OC)c1OC [TRIMETHOPRIM]	5.34	6.61	–
COc1cccc(OCc2cccc(N3C(N)=NC(N)=NC3(C)C)c2)c1	–	–	Log 1/Ki app [3]: 6.02; Log 1/C (Escherichia coli [4]): 3.26; Log 1/C (Escherichia coli [5]): 3.21
CCCCCCCCOc1cc(Cc2cnc(N)nc2N)ccc1OC	–	4.91	Log 1/C (Escherichia coli [7]): Not detected
CC1(C)N=C(N)N=C(N)N1c1cccc(COc2cccc(NC(N)=O)c2)c1	–	–	Log 1/Ki app [3]: 5.91
Nc1ncc(Cc2cccc(O)c2)c(N)n1	2.94	4.35	–
COc1cc(Cc2cnc(N)nc2N)cc(OC)c1	4.55	6.08	–
Nc1ncc(Cc2ccccc2)c(N)n1	2.92	4.28	–
CC1(C)N=C(N)N=C(N)N1c1cccc(COc2cccc(NC(=N)S)c2)c1	–	–	Log 1/Ki app [3]: 6.17
CC1(C)N=C(N)N=C(N)N1c1ccc(Cl)cc1 [CYCLOGUANIL]	2.5	2.47	–
CCCCCCCCOc1c(OC)cc(Cc2cnc(N)nc2N)cc1OC	–	5.18	Log 1/C (Escherichia coli [7]): Not detected
COc1cc(Cc2cnc(N)nc2N)cc(OC)c1SC [METIOPRIM]	5.66	6.97	–
CCCCCCCCOc1cccc(Cc2cnc(N)nc2N)c1	4.41	–	Log 1/C (Escherichia coli [8]): Not detected
CC1(C)N=C(N)N=C(N)N1c1cccc(S(=O)(=O)F)c1	2	2.5	–
CCCCOc1ccc(Cc2cnc(N)nc2N)cc1	4.01	4.76	–
CC1(C)N=C(N)N=C(N)N1c1cccc(OCc2ccc(Cl)c(Cl)c2)c1	–	–	Log 1/Ki app [3]: 6.15; Log 1/C (Escherichia coli [4]): 4.01; Log 1/C (Escherichia coli [5]): 4.13
CC1(C)N=C(N)N=C(N)N1c1cccc(COc2cccc(Cl)c2)c1	–	–	Log 1/Ki app [3]: 6.01
CCCCCCCCCCCCCCOc1cccc(N2C(N)=NC(N)=NC2(C)C)c1	–	–	Log 1/Ki app [3]: 5.85
CN(C)c1ccc(Cc2cnc(N)nc2N)cc1	3.46	4.94	–
Cc1cccc(OCc2cccc(N3C(N)=NC(N)=NC3(C)C)c2)c1	–	–	Log 1/Ki app [3]: 6.27; Log 1/C (Escherichia coli [4]): 3.41; Log 1/C (Escherichia coli [5]): 3.27
CCOCc1cccc(N2C(N)=NC(N)=NC2(C)C)c1	–	–	Log 1/Ki app [3]: 5.92
CCCCCCCCCCCCOc1cccc(N2C(N)=NC(N)=NC2(C)C)c1	–	–	Log 1/Ki app [3]: 5.88
CCCCCCOc1cccc(Cc2cnc(N)nc2N)c1	4.53	4.81	–
CN(Cc1cnc2nc(N)nc(N)c2n1)c1ccc(C(=O)N[C@@H](CCC(=O)O)C(=O)O)cc1 [METHOTREXATE]	2.7	3.76	–
